According to ChEMBL document CHEMBL1152982, “Synthetic analogue of rocaglaol displays a potent and selective cytotoxicity in cancer cells: involvement of apoptosis inducing factor and caspase-12” (J Med Chem, 2009):
Active and inactive are the calls of the source. The calls are words filed in the database; no cut-off is given here. Residues, ends and D or L forms follow the SMILES beside them. *: point of attachment. Cbz = O=C(OCc1ccccc1)*; CH2F = FC*

Assays:
[1] = test system: KB; assay: Cytotoxicity against human KB cells after 72 hrs by MTS assay; assay type: functional, cell-based
Method in brief: (§1)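 Human cancer lines treated for 72 h and proliferation/viability read by MTS assay; dose-response curves in duplicate with IC50 taken from the curves; MCF7R is the P-gp (MDR1)-expressing resistant line.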

[2] = test system: MCF7; assay: Cytotoxicity against human MCF7 cells after 72 hrs by MTS assay; assay type: functional, cell-based; method in brief: as §1
[3] = test system: MCF7; assay: Cytotoxicity against human MCF7 cells expressing P-glycoprotein after 72 hrs by MTS assay; assay type: functional, cell-based; method in brief: as §1
[4] = test system: HCT-116; assay: Cytotoxicity against human HCT116 cells after 72 hrs by MTS assay; assay type: functional, cell-based; details: HCT-116, 72 h; method in brief: as §1
[5] = test system: HCT-15; assay: Cytotoxicity against human HCT15 cells after 72 hrs by MTS assay; assay type: functional, cell-based; method in brief: as §1
[6] = test system: HL-60; assay: Cytotoxicity against human HL60 cells after 72 hrs by MTS assay; assay type: functional, cell-based; details: HL-60, 72 h
Method in brief: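 HL60 cells exposed to compound for 72 h; proliferation/viability read by MTS assay. IC50 taken from dose-response curves run in duplicate.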

[7] = biological target: ATP-dependent translocase ABCB1 (Homo sapiens, UniProt P08183); assay: Inhibition of P-glycoprotein expressing human MCF7 cells assessed as change in rhodamine 123 efflux at 0.1 to 1 uM; assay type: cell-based
[8] = test system: HepG2; assay: Cytotoxicity against human HepG2 cells after 72 hrs by MTS assay; assay type: functional, cell-based; method in brief: as §1
[9] = test system: H9c2; assay: Induction of apoptosis in rat H9c2 cells at 1 uM after 24 hrs by FACS analysis; assay type: cell-based; details: h9c2, 24 h
Method in brief: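 Rat H9c2 cardiomyoblasts treated 24 h with compound or vehicle. Cells labeled with annexin V and propidium iodide and analyzed by FACS for apoptosis.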

[10] = test system: HL-60; assay: Cell cycle arrest in human HL60 cells assessed as accumulation of cells in G2/M phase at 20 nM after 48 hrs by FACS analysis; assay type: functional, cell-based
Method in brief: (§2)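 HL60 cells treated for 48 h; vehicle control 1% DMSO, doxorubicin as positive control. Propidium iodide staining, DNA content by flow cytometry giving cell-cycle distribution (G2/M, G0-G1 peaks); n = 4, each sample in duplicate.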

[11] = test system: HL-60; assay: Induction of apoptosis in human HL60 cells assessed as increase in caspase 3/7-mediated at 1 uM after 48 hrs measured by spectroscopy; assay type: functional
Method in brief: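 HL60 cells treated 48 h. Whole-cell extracts tested for cleavage of the caspase-3 substrate DEVD-AMC, with fluorescence release read spectroscopically. Rates taken from the slope of the linear time course and expressed as fold-activation over the DMSO-treated control.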

[12] = test system: HepG2; assay: Enhancement of doxorubicin-induced cytotoxicity against human HepG2 cells after 72 hrs by MTS assay; assay type: functional, cell-based
Method in brief: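 HepG2 cells given the test agent alone or together with 150 nM doxorubicin for 72 h; proliferation by MTS assay; duplicate experiments, n = 3.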

[13] = test system: H9c2; assay: Induction of apoptosis in rat H9c2 cells at 0.5 to 50 nM after 24 hrs by FACS analysis; assay type: cell-based; details: h9c2, 24 h, 0.05 µM
Method in brief: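 Rat H9c2 cardiomyoblasts treated 24 h (0.5-50 nM) or 24, 48 and 72 h (20 nM) versus vehicle; annexin V plus propidium iodide labeling and FACS for apoptosis; viability in parallel by MTS; doxorubicin 1 μM as positive control.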

[14] = test system: HL-60; assay: Cell cycle arrest in human HL60 cells assessed as accumulation of cells in G2/M phase at 200 nM after 48 hrs by FACS analysis; assay type: functional, cell-based; method in brief: as §2
[15] = test system: HL-60; assay: Cell cycle arrest in human HL60 cells assessed as increase in G0/G1 peak at 200 nM after 48 hrs by FACS analysis; assay type: functional, cell-based; method in brief: as §2
[16] = test system: HL-60; assay: Cell cycle arrest in human HL60 cells assessed as increase in G0/G1 peak at 20 nM after 48 hrs by FACS analysis; assay type: functional, cell-based; method in brief: as §2
[17] = test system: HL-60; assay: Induction of apoptosis in human HL60 cells assessed as caspase 3/7-mediated DEVD-AMC substrate cleavage at 1 to 1000 nM after 48 hrs by spectroscopy; assay type: functional, cell-based
Method in brief: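 HL60 cells treated 48 h, doxorubicin as positive control; whole-cell extracts incubated with DEVD-AMC, fluorescence release followed over time; rate from slope of linear phase, expressed as fold-activation over DMSO-treated control.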

[18] = test system: HL-60; assay: Antiproliferative activity against human HL60 cells at 50 nM in presence of caspase inhibitor Z-VAD-FMK; assay type: functional, cell-based
Method in brief: (§3)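 HL60 cells exposed for 72 h, with or without co-treatment with Z-VAD-FMK (50 μM), necrostatin-1 (50 μM) or 3-methyladenine (2 mM). Antiproliferative effect was compared against vehicle.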

[19] = test system: HL-60; assay: Antiproliferative activity against human HL60 cells at 50 nM in presence of […] inhibitor necrostatin 1; assay type: functional, cell-based; method in brief: as §3
[20] = test system: HL-60; assay: Antiproliferative activity against human HL60 cells at 50 nM in presence of […] inhibitor 3-methyladenine; assay type: functional, cell-based; method in brief: as §3
[21] = test system: HL-60; assay: Inhibition of proteasome activity in human HL60 cells at 20 to 200 nM; assay type: subcellular
Method in brief: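 Lysates of HL60 cells incubated with compound; in vitro chymotrypsin-like and trypsin-like proteasome activities measured with fluorogenic AMC substrates (LLVY-AMC, RLR-AMC).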

[22] = test system: HL-60; assay: Cytotoxicity against human HL60 cells; assay type: functional, cell-based
[23] = Drug localization in mitochondria of human HeLa cells at 50 uM after 2 hrs by Mito-Tracker Red dye; assay type: ADME
Method in brief: (§4)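 Live HeLa cells incubated with 50 μM fluorescent probe for 2 h, then 15 min with 1 μM organelle dye: Mito-Tracker Red (mitochondria), ER-tracker red (endoplasmic reticulum), or BODIPY 558/568 brefeldin A (ER plus Golgi). Localization judged by overlap of probe and dye signals in merged confocal images.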

[24] = Drug localization in endoplasmic reticulum of human HeLa cells at 50 uM after 2 hrs by ER tracker; assay type: ADME, cell-based; method in brief: as §4
[25] = test system: HL-60; assay: Inhibition of chymotrypsin-like activity of proteasome in human HL60 cells at 100 nM
Method in brief: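 Lysates of HL60 cells treated with compound; chymotrypsin-like proteasome activity of the lysate measured in vitro.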

[26] = test system: HeLa; assay: Binding affinity to eIF4A in human HeLa cell extract by agarose pulldown assay; assay type: cell-free
[27] = Drug localization in endoplasmic reticulum of human HeLa cells after 2 hrs by ER tracker; assay type: ADME, cell-based; method in brief: as §4
[28] = Drug localization in golgi apparatus of human HeLa cells after 2 hrs by Brefeldin tracker; assay type: ADME, cell-based; method in brief: as §4
[29] = Drug localization in mitochondria of human HeLa cells after 2 hrs by Mito-Tracker Red dye
[30] = Inhibition of cap-dependent […] of firefly luciferase in mouse Krebs2 cell extract; assay type: functional, cell-free
[31] = Homo sapiens, MCF7, 72 h, read-out: IC50
[32] = Homo sapiens, HCT-15, 72 h, read-out: IC50
[33] = Homo sapiens, HepG2, 72 h, read-out: IC50

Sequence of ATP-dependent translocase ABCB1 (P08183 whole entry): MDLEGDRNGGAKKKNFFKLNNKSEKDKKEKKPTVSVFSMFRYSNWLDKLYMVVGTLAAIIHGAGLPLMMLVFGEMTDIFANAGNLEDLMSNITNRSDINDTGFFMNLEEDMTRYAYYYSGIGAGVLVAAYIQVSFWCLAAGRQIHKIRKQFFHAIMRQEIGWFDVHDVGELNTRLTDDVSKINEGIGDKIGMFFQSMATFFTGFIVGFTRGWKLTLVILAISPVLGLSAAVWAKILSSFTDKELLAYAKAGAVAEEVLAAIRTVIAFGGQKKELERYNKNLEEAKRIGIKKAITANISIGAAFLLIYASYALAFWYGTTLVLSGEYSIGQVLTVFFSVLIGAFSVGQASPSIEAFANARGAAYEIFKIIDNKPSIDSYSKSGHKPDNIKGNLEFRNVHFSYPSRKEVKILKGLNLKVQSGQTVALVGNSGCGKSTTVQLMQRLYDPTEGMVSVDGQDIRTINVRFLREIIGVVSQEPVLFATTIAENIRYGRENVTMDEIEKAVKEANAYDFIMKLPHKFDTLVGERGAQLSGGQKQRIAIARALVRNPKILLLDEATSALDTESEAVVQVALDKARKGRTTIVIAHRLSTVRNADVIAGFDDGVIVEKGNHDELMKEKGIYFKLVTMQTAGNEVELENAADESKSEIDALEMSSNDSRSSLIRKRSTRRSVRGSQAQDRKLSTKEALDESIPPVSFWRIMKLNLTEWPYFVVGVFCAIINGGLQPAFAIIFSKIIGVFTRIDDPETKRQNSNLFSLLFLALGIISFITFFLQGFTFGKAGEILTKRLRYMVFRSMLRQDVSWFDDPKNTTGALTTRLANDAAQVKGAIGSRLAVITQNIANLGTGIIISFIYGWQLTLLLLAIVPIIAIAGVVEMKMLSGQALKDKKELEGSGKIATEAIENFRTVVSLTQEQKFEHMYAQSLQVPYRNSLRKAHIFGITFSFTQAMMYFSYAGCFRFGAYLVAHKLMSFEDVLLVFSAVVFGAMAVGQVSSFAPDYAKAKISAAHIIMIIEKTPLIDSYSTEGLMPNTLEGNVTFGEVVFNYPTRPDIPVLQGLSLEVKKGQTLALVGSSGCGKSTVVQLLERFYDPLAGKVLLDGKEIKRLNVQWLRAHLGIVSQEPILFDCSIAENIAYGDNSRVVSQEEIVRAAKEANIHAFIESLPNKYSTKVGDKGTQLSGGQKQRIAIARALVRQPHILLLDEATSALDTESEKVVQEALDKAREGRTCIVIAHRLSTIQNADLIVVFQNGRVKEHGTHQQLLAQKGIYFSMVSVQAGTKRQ

COc1ccc([C@@H]2C[C@@H](O)[C@@]3(O)c4c(OC)cc(OC)cc4O[C@@]23c2ccccc2)cc1
IC50 [1]: > 10000 nM
IC50 ([2]; mcf7): Not Active
IC50 [3, 31]: > 10000 nM
IC50 [4]: > 10000 nM
IC50 ([5]; hct-15): Not Active
IC50 [6]: > 10000 nM
Activity [7]: Not Active
IC50 ([8]; hepg2): Not Active

COc1cccc2c1C(=O)c1c(O)c3c(c(O)c1C2=O)C[C@@](O)(C(=O)CO)C[C@@H]3O[C@H]1C[C@H](N)[C@H](O)[C@H](C)O1 [DOXORUBICIN]
IC50 [1]: 1 nM
IC50 [2, 31]: 12 nM
IC50 [3, 31]: 58 nM
IC50 [4]: 6 nM
IC50 [5, 32]: 81 nM
IC50 [6]: 13 nM
fold change (FC) [9]: 3
IC50 [8, 33]: 240 nM
Activity [10]: Active
fold change (FC) [11]: 14

COc1ccc([C@@]23Oc4cc(OC)cc(OC)c4[C@]2(O)[C@H](O)C[C@H]3c2ccccc2)cc1 (racemic) [ROCAGLAOL]
IC50 [1]: 2 nM
IC50 [2, 31]: 4 nM
IC50 [3, 31]: 4 nM
IC50 [4]: 6 nM
IC50 [5, 32]: 6 nM
IC50 [6]: 3 nM
Activity [7]: Not Active
Activity [12]: Active
Activity [13]: Not Active
IC50 [8, 33]: 70 nM
Activity [14]: Active
Activity [10]: Active
Activity [15]: Active
Activity [16]: Active
Activity [17]: inactive
Activity [18]: inactive
Activity [19]: inactive
Activity [20]: inactive
Activity [21]: inactive

COC(=O)C[C@H](NC(=O)[C@H](C)NC(=O)[C@@H](NC(=O)[C@H](C)NC(=O)OCc1ccccc1)[C@@H](C)O)C(=O)CF (Cbz-ATAD(OMe)-CH2F)
Activity [22]: Active

COc1ccc2c(c1)O[C@@]1(c3ccc(Br)cc3)[C@H](c3ccccc3)[C@@H](C(=O)NCCOCCOCCNC(=O)Cc3cc(=O)oc4cc(N(C)C)ccc34)[C@@H](O)[C@@]21O
IC50 [6]: 130 nM
Activity [23]: Not Active
Activity [24]: Active

CC[C@@]1(O)C(=O)OCc2c1cc1n(c2=O)Cc2cc3ccccc3nc2-1 [CAMPTOTHECIN]
IC50 [1]: 38 nM
IC50 [2, 31]: 10 nM
IC50 [3, 31]: 3 nM
IC50 [4]: 2 nM
IC50 [5, 32]: 3 nM
IC50 [6]: 6 nM
IC50 [8, 33]: 455 nM

CC(C)C[C@H](NC(=O)[C@H](Cc1ccccc1)NC(=O)c1cnccn1)B(O)O
Activity [25]: Active

COc1cc(OC)c2c(c1)O[C@@]1(c3ccc(Br)cc3)[C@H](c3ccccc3)[C@@H](C(=O)NCCOCCOCCOCCOCCOCCOCN)[C@@H](O)[C@@]21O
Activity [26]: inactive

COc1cc(OC)c2c(c1)O[C@@]1(c3ccccc3)[C@H](c3ccccc3)C[C@@H](O)[C@@]21O
IC50 [1]: 2500 nM
IC50 [2, 31]: 10000 nM
IC50 [3, 31]: 10000 nM
IC50 [4]: 6000 nM
IC50 [5, 32]: 8000 nM
IC50 [6]: 6000 nM
Activity [7]: Not Active
IC50 [8, 33]: > 10000 nM

CC(=O)O[C@@]12CO[C@@H]1C[C@H](O)[C@@]1(C)C(=O)[C@H](O)C3=C(C)[C@@H](OC(=O)[C@H](O)[C@@H](NC(=O)OC(C)(C)C)c4ccccc4)C[C@@](O)([C@@H](OC(=O)c4ccccc4)[C@H]21)C3(C)C.O.O.O [DOCETAXEL]
IC50 [1]: 0.2 nM
IC50 ([2]; mcf7): Not Active
IC50 ([3]; mcf7): Not Active
IC50 [4]: 0.5 nM
IC50 [5, 32]: 13 nM
IC50 [6]: 0.5 nM
IC50 ([8]; hepg2): Not Active

CC[C@]1(O)C[C@@H]2CN(CCc3c([nH]c4ccccc34)[C@@](C(=O)OC)(c3cc4c(cc3OC)N(C)[C@H]3[C@@](O)(C(=O)OC)[C@H](OC(C)=O)[C@]5(CC)C=CCN6CC[C@]43[C@@H]65)C2)C1 [VINBLASTINE]
IC50 [1]: 0.8 nM
IC50 [2, 31]: 4.6 nM
IC50 ([3]; mcf7): Not Active
IC50 [4]: 1.3 nM
IC50 [5, 32]: 10 nM
IC50 [6]: 1 nM
IC50 ([8]; hepg2): Not Active

CC(=O)NCCOCCOCCNC(=O)Cc1cc(=O)oc2cc(N(C)C)ccc12
Activity [15]: inactive
Activity [27]: Not Active
Activity [28]: Not Active
Activity [29]: Not Active

COC(=O)[C@H]1[C@@H](O)[C@@]2(O)c3c(OC)cc(O[C@@H]4O[C@@H]([C@H](O)CO)CO[C@H]4OC)cc3O[C@@]2(c2ccc(OC)cc2)[C@@H]1c1ccccc1 [SILVESTROL]
IC50 [30]: 300 nM

COC(=O)[C@H]1[C@@H](OC=O)[C@@]2(O)c3c(OC)cc(OC)cc3O[C@@]2(c2ccc(OC)cc2)[C@@H]1c1ccccc1
IC50 [30]: 3000 nM
